Experimental data: ChEMBL document CHEMBL3399972, “Structure-activity relationships of a novel pyranopyridine series of Gram-negative bacterial efflux pump inhibitors” (Bioorg Med Chem, 2015)
In brackets after ≈: the same amount, converted by molar mass. Activity calls are given as the source filed them.

Legend:
HeLa = assay: Cytotoxicity against human HeLa cells; format: cell-based
Escherichia coli [1] = assay: Antibacterial activity against Escherichia coli at 100 uM; format: functional, organism-based
Escherichia coli [2] = assay: Inhibition of multidrug resistance efflux pump in wild-type Escherichia coli AB1157 assessed as concentration required to reduce piperacillin MIC by 4-fold by checkerboard assay
Escherichia coli [3] = assay: Inhibition of multidrug resistance efflux pump in Escherichia coli assessed as concentration required to reduce levofloxacin MIC by 4-fold by checkerboard assay
[4] = Inhibition of mouse liver microsome CYP3A4 at 3 uM after 10 mins by luminescence assay; format: ADME; conditions: microsomes
[5] = Metabolic stability in mouse liver microsomes assessed as compound remaining at 25 uM after 60 mins by HPLC analysis in presence of NADPH; format: ADME; conditions: read-out: Stability
In short: (§1)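 Human or mouse liver microsomes at 0.5 mg/mL in 100 mM potassium phosphate pH 7.4 with 3 mM MgCl2, test compound 25 µM final, with or without (control) 2 mM NADPH; 37 °C for one hour, then stopped with equal volume acetonitrile containing 0.1% trifluoroacetic acid. Value: peak area with NADPH relative to no-NADPH control, as percent remaining.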

[6] = Aqueous solubility of the compound by nephlometric method; format: physicochemical
In short: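 Maximum solubility in water, measured by nephelometry.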

[7] = Metabolic stability in human liver microsomes assessed as compound remaining at 25 uM after 60 mins by HPLC analysis in presence of NADPH; format: ADME; conditions: read-out: Stability; in short: as §1
Escherichia coli [8] = assay: Inhibition of lactose permease-dependent [3H]TMG uptake in Escherichia coli HN1157 up to 20 uM
In short: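 Proton motive force probed in E. coli HN1157 by LacY permease-mediated accumulation of [methyl-3H] thiogalactopyranoside (stock 1 mCi/ml, 7 Ci/mmol), compounds tested at concentrations up to 20 µM.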

SMILES	CC50 (HeLa)	Activity (Escherichia coli [1])	INH (Escherichia coli [2])	INH (Escherichia coli [3])	inhibition (INH) [4]	remaining at 1 h, 25 µM [5]	solubility kinetic [6]	remaining at 1 h, 25 µM [7]	inhibition (Escherichia coli [8])
CN1CCCN(c2nc(SCCc3ccccc3)c(C#N)c3c2COC(C)(C)C3)CC1	16.4 µM	inactive	25 µM	12.5 µM					
CC1(C)Cc2c(C#N)c(SCCc3ccccc3)nc(N3CCCC3)c2CO1	20.2 µM	inactive	> 100 µM	> 100 µM					
CC1(C)Cc2c(C#N)c(SCCc3ccc(S(=O)(=O)O)cc3)nc(N3CCOCC3)c2CO1	17.2 µM	inactive	> 100 µM	> 100 µM					
COc1ccc(CCSc2nc(N3CCOCC3)c3c(c2C#N)CC(C)(C)OC3)cc1OC	69.4 µM	inactive	0.8 µM	1.3 µM	49%	5%	25 µM (≈ 11.7 µg/mL)	21%	
CC1(C)Cc2c(C#N)c(SCCc3ccc(F)cc3)nc(N3CCOCC3)c2CO1	59 µM	inactive	3.1 µM	6.3 µM					
COc1ccc(CCSc2nc(N3CCOCC3)c3c(c2C#N)CC(C)(C)OC3)cc1	> 100 µM	inactive	3.1 µM	6.3 µM					
CC1(C)Cc2c(C#N)c(SCCc3ccccc3)nc(N3CCCOCC3)c2CO1	> 100 µM	inactive	1.6 µM	> 100 µM					
CC1(C)Cc2c(C#N)c(SCC(=O)c3ccccc3)nc(N3CCOCC3)c2CO1		inactive	> 100 µM	> 100 µM					
CC1(C)Cc2c(C#N)c(SCCc3cccc(F)c3)nc(N3CCOCC3)c2CO1	> 100 µM	inactive	4.7 µM	> 100 µM					
CC1(C)Cc2c(C#N)c(SCCc3c[nH]c4ccccc34)nc(N3CCOCC3)c2CO1	44.8 µM	inactive	2.4 µM	12.5 µM					
CC1CN(c2nc(SCCc3ccccc3)c(C#N)c3c2COC(C)(C)C3)CC(C)O1 (stereo not given)	> 100 µM	inactive							
CC(=O)Oc1cccc(CCSc2nc(N3CCOCC3)c3c(c2C#N)CC(C)(C)OC3)c1	48.3 µM	inactive	1.6 µM	1.6 µM					
CC1(C)Cc2c(C#N)c(SCc3ccccc3)nc(N3CCOCC3)c2CO1		inactive	> 100 µM	> 100 µM					inactive
CC1(C)Cc2c(C#N)c(SCCc3cccc(C#N)c3)nc(N3CCOCC3)c2CO1	> 100 µM	inactive	3.9 µM	12.5 µM					
CC1(C)Cc2c(C#N)c(SCCc3ccccc3F)nc(N3CCOCC3)c2CO1	> 100 µM	inactive		> 100 µM					
COCCN1CCN(c2nc(SCCc3cccc(OC)c3)c(C#N)c3c2COC(C)(C)C3)CC1	46.5 µM	inactive	4.7 µM	6.3 µM					
N#Cc1c(SCCc2ccccc2)nc(N2CCOCC2)c2c1CCOC2		inactive	> 100 µM	> 100 µM					
CC1(C)Cc2c(C#N)c(SCCc3cccc(-c4nnn[nH]4)c3)nc(N3CCOCC3)c2CO1	20.7 µM	inactive	12.5 µM	> 100 µM					
CN(C)c1nc(SCCc2ccccc2)c(C#N)c2c1COC(C)(C)C2	57.4 µM	inactive	9.4 µM	> 100 µM					
COCCN1CCN(c2nc(SCCc3ccccn3)c(C#N)c3c2COC(C)(C)C3)CC1	> 100 µM	inactive	3.1 µM	12.5 µM	14%	3%	≥ 100 µM	0%	
CC1(C)Cc2c(C#N)c(SCCc3cccc(Cl)c3)nc(N3CCOCC3)c2CO1	> 100 µM	inactive	3.1 µM	3.1 µM					
CC1(C)Cc2c(C#N)c(SCCc3ccccc3)nc(N3CCCNCC3)c2CO1	20.3 µM	inactive	12.5 µM	12.5 µM					
CC1(C)Cc2c(C#N)c(SCCc3cccnc3)nc(N3CCOCC3)c2CO1	> 100 µM	inactive	3.1 µM	25 µM					
CC1(C)Cc2c(C#N)c(SCCc3ccccc3)nc(N3CCSCC3)c2CO1	> 100 µM	inactive	1.6 µM	> 100 µM					
COc1ccccc1CCSc1nc(N2CCOCC2)c2c(c1C#N)CC(C)(C)OC2	> 100 µM	inactive	3.1 µM	3.1 µM					

SMILES	CC50 (HeLa)	Activity (Escherichia coli [1])	INH (Escherichia coli [2])	INH (Escherichia coli [3])	inhibition (INH) [4]	remaining at 1 h, 25 µM [5]	solubility kinetic [6]	remaining at 1 h, 25 µM [7]	inhibition (Escherichia coli [8])
COc1cccc(CCSc2nc(N3CC(C)OC(C)C3)c3c(c2C#N)CC(C)(C)OC3)c1 (stereo not given)	> 100 µM	inactive	1.6 µM	9.4 µM					
CC1CN(c2nc(SCCc3ccc(NS(C)(=O)=O)cc3)c(C#N)c3c2COC(C)(C)C3)CC(C)O1 (stereo not given)	67 µM	inactive	6.3 µM	6.3 µM					
CN1CCN(c2nc(SCCc3ccccc3)c(C#N)c3c2COC(C)(C)C3)CC1	14.4 µM	inactive	6.3 µM	6.3 µM					
CC1CN(c2nc(SCCc3ccc(NC(=O)C(C)(C)C)cc3)c(C#N)c3c2COC(C)(C)C3)CC(C)O1 (stereo not given)	> 100 µM	inactive	> 100 µM	> 100 µM					
COCCN1CCN(c2nc(SCCc3ccncc3)c(C#N)c3c2COC(C)(C)C3)CC1	95.9 µM	inactive	50 µM	6.3 µM					
COCCN1CCN(c2nc(SCCc3ccccc3F)c(C#N)c3c2COC(C)(C)C3)CC1	30.6 µM	inactive	9.4 µM	12.5 µM					
COCCN1CCN(c2nc(SCCc3cccc(F)c3)c(C#N)c3c2COC(C)(C)C3)CC1	37.9 µM	inactive	6.3 µM	> 100 µM					
CC1(C)Cc2c(C#N)c(SCCCc3ccccc3)nc(N3CCOCC3)c2CO1		inactive	> 100 µM	> 100 µM					
CC1(C)Cc2c(C#N)c(SCCc3nnn[nH]3)nc(N3CCOCC3)c2CO1	30.2 µM	inactive	> 100 µM	> 100 µM					
CC1(C)Cc2c(C#N)c(SCCC#N)nc(N3CCOCC3)c2CO1	> 100 µM	inactive	> 100 µM	> 100 µM					
COCCN1CCN(c2nc(SCCc3ccccc3)c(C#N)c3c2COC(C)(C)C3)CC1	34.2 µM	inactive	0.4 µM	6.3 µM	18%	0%	50 µM (≈ 23.3 µg/mL)	0%	
CCN(CC)c1nc(SCCc2ccccc2)c(C#N)c2c1COC(C)(C)C2	38.2 µM	inactive	6.3 µM	> 100 µM					
COCCN1CCN(c2nc(SCCc3cccnc3)c(C#N)c3c2COC(C)(C)C3)CC1	> 100 µM	inactive	25 µM	> 100 µM					
CC1(C)Cc2c(C#N)c([S+]([O-])CCc3ccccc3)nc(N3CCOCC3)c2CO1 (stereo not given)		inactive	> 100 µM	> 100 µM					
CC1CN(c2nc(SCCc3ccc(NC(=O)C(F)(F)F)cc3)c(C#N)c3c2COC(C)(C)C3)CC(C)O1 (stereo not given)	64 µM	inactive	1.6 µM	1.6 µM	66%	0%	12.5 µM (≈ 6.86 µg/mL)	90%	
CC1(C)Cc2c(c(N3CCOCC3)nc(SCCc3ccccc3)c2C(N)=O)CO1		inactive	> 100 µM	> 100 µM					
CC1(C)Cc2c(c(N3CCOCC3)nc(SCCc3ccccc3)c2C(=N)NO)CO1		inactive	> 100 µM	> 100 µM					
COCCN1CCN(c2nc(SCCOc3ccccc3)c(C#N)c3c2COC(C)(C)C3)CC1	33.9 µM	inactive	12.5 µM	> 100 µM					
CC1(C)Cc2c(C#N)c(SCCc3ccccn3)nc(N3CCOCC3)c2CO1	78.1 µM	inactive	25 µM	50 µM					
CC1(C)Cc2c(C#N)c(S(=O)(=O)CCc3ccccc3)nc(N3CCOCC3)c2CO1		inactive	> 100 µM	> 100 µM					
COCCN1CCN(c2nc(SCCc3cccc(Br)c3)c(C#N)c3c2COC(C)(C)C3)CC1	75.1 µM	inactive	2.8 µM	12.5 µM					
N#Cc1c(SCCc2ccccn2)nc(N2CCOCC2)c2c1CCOC2		inactive	> 100 µM	> 100 µM					
CC1(C)Cc2c(C#N)c(SCC(O)c3ccccc3)nc(N3CCOCC3)c2CO1 (stereo not given)		inactive	> 100 µM	> 100 µM					
CC1(C)Cc2c(C#N)c(SCCc3coc4ccccc34)nc(N3CCOCC3)c2CO1	> 100 µM	inactive	6.3 µM	> 100 µM					
